The record followed here is ChEMBL document CHEMBL1921735, “Antibacterial optimization of 4-aminothiazolyl analogues of the natural product GE2270 A: identification of the cycloalkylcarboxylic acids” (J Med Chem, 2011).

pIC50: −log10 of the molar value. Values after ≈ are worked out from the molar mass of the structure shown. Active and inactive are the calls of the source.

Test [1] relates to Enterococcus faecalis. Kind of test: Antibacterial activity against Enterococcus faecalis ATCC 29212 by CLSI M07-A8 method. The test is classed as functional. A digest of the protocol: (§1)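 Broth microdilution MIC run per CLSI M07-A8 (2009).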
A further test concerns Enterococcus faecium. The experiment in a line: Antibacterial activity against Enterococcus faecium 7130724 by CLSI M07-A8 method. The format is functional. The essentials: as §1
In test [2] the test system is Staphylococcus aureus. The experiment in a line: Antibacterial activity against methicillin-resistant Staphylococcus aureus isolate A4.018 by CLSI M07-A8 method. The test is classed as functional.
The next test deals with Streptococcus pyogenes. The experiment in a line: Antibacterial activity against Streptococcus pyogenes ATCC BAA-595 by CLSI M07-A8 method. The test is classed as functional. A digest of the protocol:
as §1

In test [3] the test system is Staphylococcus aureus. The experiment in a line: Antibacterial activity against GE2270-A-resistant Staphylococcus aureus harboring tufA G258D mutant gene by CLSI M07-A8 method. The test is classed as functional.
For test [4], the system named is Staphylococcus aureus. The experiment in a line: Antibacterial activity against Staphylococcus aureus ATCC 49951 infected in CD1 mouse assessed as protection against bacterial infection administered 5 hrs post infection measured on day 5. The test is classed as functional. A digest of the protocol: (§2)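 Mouse lethal systemic infection: ip injection of 1 × 10^8 cfu/mouse (10−100× minimal lethal dose), E. faecalis in 50% sterile rat fecal extract, S. aureus in 0.9% NaCl. Therapy by tail-vein bolus at several doses, six mice per group. Started immediately for E. faecalis; at 1 and 5 h post-inoculation for S. aureus.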

For test [5], the system named is Enterococcus faecalis. Kind of test: Antibacterial activity against Enterococcus faecalis isolate NB04025 infected in CD1 mouse assessed as protection against bacterial infection administered immediately after infection measured on day 5. The test is classed as functional. The conditions noted are these: isolate NB04025, 120 h. The essentials: as §2
The test system of a further test is Streptococcus pneumoniae. Kind of test: Antibacterial activity against Streptococcus pneumoniae by CLSI M07-A8 method. The format is functional, organism-based. A digest of the protocol: as §1
In another test the test system is Escherichia coli. Kind of test: Antibacterial activity against Escherichia coli S30 assessed as inhibition of protein synthesis after 2 hrs by luminescence analysis. To be noted: S30, 2 h.

For orientation: MIC means the least concentration at which growth counts as inhibited. Broadly, the ED50 is the midpoint of the dose-response relation. Turning to `CNC(=O)C[C@@H]1NC(=O)c2csc(n2)-c2ccc(-c3nc(NC(=O)O[C@H]4CC[C@H](N)CC4)cs3)nc2-c2csc(n2)-c2csc(n2)[C@H]([C@@H](O)c2ccccc2)NC(=O)CNC(=O)c2nc(sc2COC)[C@H](C(C)C)NC(=O)c2nc1sc2C`, the MIC worked out at 0.5 µg/mL (≈ 0.404 µM) with Enterococcus faecalis [1], 0.5 µg/mL (≈ 0.404 µM) against Enterococcus faecium, 1 µg/mL (≈ 0.808 µM) in the test with Staphylococcus aureus [2] and 8 µg/mL (≈ 6.46 µM) against Streptococcus pyogenes. Besides, the outcome in the test on Staphylococcus aureus [3] was inactive. Further, the ED50 in the test on Staphylococcus aureus [4] is 19.3 mg/kg; in the test with Enterococcus faecalis [5] it was below 3.3 mg/kg. Further, in the test with Streptococcus pneumoniae, the result was Active.

As a reminder, the pIC50 is the negative decadic logarithm of the IC50, by convention in mol/L. Consider `CNC(=O)C[C@@H]1NC(=O)c2csc(n2)-c2ccc(-c3nc(NC(=O)OCCOCCOCCOC)cs3)nc2-c2csc(n2)-c2csc(n2)[C@H]([C@@H](O)c2ccccc2)NC(=O)CNC(=O)c2nc(sc2COC)[C@H](C(C)C)NC(=O)c2nc1sc2C`, for which the MIC with Enterococcus faecalis [1] was 0.5 µg/mL (≈ 0.389 µM); in the test on Enterococcus faecium, 0.5 µg/mL (≈ 0.389 µM); against Staphylococcus aureus [2], 4 µg/mL (≈ 3.11 µM); in the test with Streptococcus pyogenes, above 32 µg/mL. For the same compound, in the test on Streptococcus pneumoniae, the outcome was Active. Besides, the negative-log IC50 (pIC50) in the test with Escherichia coli was 4.97.

On to `CNC(=O)C[C@@H]1NC(=O)c2csc(n2)-c2ccc(-c3nc(NC(=O)[C@H](C)CCC(=O)O)cs3)nc2-c2csc(n2)-c2csc(n2)[C@H]([C@@H](O)c2ccccc2)NC(=O)CNC(=O)c2nc(sc2COC)[C@H](C(C)C)NC(=O)c2nc1sc2C`, for which the MIC amounted to 0.25 µg/mL (≈ 0.204 µM) in the test with Enterococcus faecalis [1], 0.5 µg/mL (≈ 0.408 µM) against Enterococcus faecium, 0.25 µg/mL (≈ 0.204 µM) in the test on Staphylococcus aureus [2] and 4 µg/mL (≈ 3.27 µM) against Streptococcus pyogenes. The result in the test on Staphylococcus aureus [3] was inactive. Further, the ED50 came out at 10.6 mg/kg with Staphylococcus aureus [4] and 11.1 mg/kg in the test with Enterococcus faecalis [5]. Further, in the test with Streptococcus pneumoniae, the outcome was Active.

In the case of `CNC(=O)C[C@@H]1NC(=O)c2csc(n2)-c2ccc(-c3nc(NC(=O)CCCCN)cs3)nc2-c2csc(n2)-c2csc(n2)[C@H]([C@@H](O)c2ccccc2)NC(=O)CNC(=O)c2nc(sc2COC)[C@H](C(C)C)NC(=O)c2nc1sc2C`, the MIC with Enterococcus faecalis [1] is 0.5 µg/mL (≈ 0.418 µM); in the test with Enterococcus faecium, 1 µg/mL (≈ 0.836 µM); with Staphylococcus aureus [2], 1 µg/mL (≈ 0.836 µM); in the test on Streptococcus pyogenes, 4 µg/mL (≈ 3.35 µM). In the test with Streptococcus pneumoniae, the result was Active. The pIC50 with Escherichia coli is 5.72.

As for `CNC(=O)C[C@@H]1NC(=O)c2csc(n2)-c2ccc(-c3nc(NC(=O)[C@H](CN)CCC(=O)O)cs3)nc2-c2csc(n2)-c2csc(n2)[C@H]([C@@H](O)c2ccccc2)NC(=O)CNC(=O)c2nc(sc2COC)[C@H](C(C)C)NC(=O)c2nc1sc2C`, the MIC against Enterococcus faecalis [1] was 0.5 µg/mL (≈ 0.403 µM); in the test with Enterococcus faecium, 1 µg/mL (≈ 0.807 µM); in the test on Staphylococcus aureus [2], 1 µg/mL (≈ 0.807 µM); against Streptococcus pyogenes it was above 32 µg/mL. Further, the result in the test on Staphylococcus aureus [3] was inactive. Also, the results for the 50% effective dose (ED50) in the test on Staphylococcus aureus [4] and in the test with Enterococcus faecalis [5] were 9.5 mg/kg and above 60 mg/kg, respectively. In addition, the result with Streptococcus pneumoniae was Active.

With `CNC(=O)C[C@@H]1NC(=O)c2csc(n2)-c2ccc(-c3nc(NC(=O)CCCCC(=O)OC)cs3)nc2-c2csc(n2)-c2csc(n2)[C@H]([C@@H](O)c2ccccc2)NC(=O)CNC(=O)c2nc(sc2COC)[C@H](C(C)C)NC(=O)c2nc1sc2C`, the minimal inhibitory concentration (MIC) in the test with Enterococcus faecalis [1] was 4 µg/mL (≈ 3.23 µM); against Enterococcus faecium, 2 µg/mL (≈ 1.61 µM); in the test with Staphylococcus aureus [2], above 32 µg/mL; against Streptococcus pyogenes it was above 32 µg/mL. Besides, the outcome in the test with Streptococcus pneumoniae was Active. In addition, the negative-log IC50 (pIC50) in the test with Escherichia coli is below 4.49.

Regarding `CNC(=O)C[C@@H]1NC(=O)c2csc(n2)-c2ccc(-c3nc(NC(=O)CCCN(C)C)cs3)nc2-c2csc(n2)-c2csc(n2)[C@H]([C@@H](O)c2ccccc2)NC(=O)CNC(=O)c2nc(sc2COC)[C@H](C(C)C)NC(=O)c2nc1sc2C`, the minimal inhibitory concentration (MIC) turned out to be 0.5 µg/mL (≈ 0.413 µM) in the test with Enterococcus faecalis [1], 1 µg/mL (≈ 0.827 µM) in the test on Enterococcus faecium, 1 µg/mL (≈ 0.827 µM) against Staphylococcus aureus [2] and 4 µg/mL (≈ 3.31 µM) against Streptococcus pyogenes. In the test with Streptococcus pneumoniae, the outcome was Active. Moreover, the negative-log IC50 (pIC50) in the test on Escherichia coli was 5.59.

With `CNC(=O)C[C@@H]1NC(=O)c2csc(n2)-c2ccc(-c3nc(NC(=O)c4cnc(C(=O)O)cn4)cs3)nc2-c2csc(n2)-c2csc(n2)[C@H]([C@@H](O)c2ccccc2)NC(=O)CNC(=O)c2nc(sc2COC)[C@H](C(C)C)NC(=O)c2nc1sc2C`, the minimum inhibitory concentration (MIC) in the test on Enterococcus faecalis [1] worked out at 0.25 µg/mL (≈ 0.201 µM); in the test with Enterococcus faecium it was 0.25 µg/mL (≈ 0.201 µM); with Staphylococcus aureus [2] it was 0.5 µg/mL (≈ 0.401 µM); against Streptococcus pyogenes, 8 µg/mL (≈ 6.42 µM). Further, the median effective dose (ED50) with Staphylococcus aureus [4] was determined as 13.9 mg/kg; with Enterococcus faecalis [5] it was 2.2 mg/kg. Also, in the test with Streptococcus pneumoniae, the outcome was Active.

`CNC(=O)C[C@@H]1NC(=O)c2csc(n2)-c2ccc(-c3nc(NC(=O)OCCCC(N)=O)cs3)nc2-c2csc(n2)-c2csc(n2)[C@H]([C@@H](O)c2ccccc2)NC(=O)CNC(=O)c2nc(sc2COC)[C@H](C(C)C)NC(=O)c2nc1sc2C`: the MIC is 0.25 µg/mL (≈ 0.204 µM) with Enterococcus faecalis [1], 0.25 µg/mL (≈ 0.204 µM) in the test on Enterococcus faecium, 0.5 µg/mL (≈ 0.408 µM) in the test on Staphylococcus aureus [2] and above 32 µg/mL against Streptococcus pyogenes. For the same compound, in the test on Streptococcus pneumoniae, the outcome was Active. In addition, in the test on Escherichia coli, the pIC50 is 5.62.

On to `CNC(=O)C[C@@H]1NC(=O)c2csc(n2)-c2ccc(-c3nc(NC(=O)OCCCC(=O)O)cs3)nc2-c2csc(n2)-c2csc(n2)[C@H]([C@@H](O)c2ccccc2)NC(=O)CNC(=O)c2nc(sc2COC)[C@H](C(C)C)NC(=O)c2nc1sc2C`, for which the MIC against Enterococcus faecalis [1] amounted to 0.03 µg/mL (≈ 0.0245 µM); in the test with Enterococcus faecium, 0.06 µg/mL (≈ 0.0489 µM); in the test on Staphylococcus aureus [2] it was 0.06 µg/mL (≈ 0.0489 µM); against Streptococcus pyogenes, 1 µg/mL (≈ 0.815 µM). For the same compound, the outcome in the test on Staphylococcus aureus [3] was inactive. In addition, the median effective dose (ED50) in the test on Staphylococcus aureus [4] amounted to 5.4 mg/kg; with Enterococcus faecalis [5], 3.1 mg/kg. For the same compound, in the test with Streptococcus pneumoniae, the result was Active.

For `CNC(=O)C[C@@H]1NC(=O)c2csc(n2)-c2ccc(-c3nc(NC(=O)CCCCP(=O)(O)O)cs3)nc2-c2csc(n2)-c2csc(n2)[C@H]([C@@H](O)c2ccccc2)NC(=O)CNC(=O)c2nc(sc2COC)[C@H](C(C)C)NC(=O)c2nc1sc2C`, the MIC in the test with Enterococcus faecalis [1], with Enterococcus faecium, in the test on Staphylococcus aureus [2] and against Streptococcus pyogenes was above 32 µg/mL each time. For the same compound, in the test with Streptococcus pneumoniae, the outcome was Active. In addition, the negative-log IC50 (pIC50) in the test on Escherichia coli is 5.82.

As to `CNC(=O)C[C@@H]1NC(=O)c2csc(n2)-c2ccc(-c3nc(NC(=O)CCCO)cs3)nc2-c2csc(n2)-c2csc(n2)[C@H]([C@@H](O)c2ccccc2)NC(=O)CNC(=O)c2nc(sc2COC)[C@H](C(C)C)NC(=O)c2nc1sc2C`, the MIC was 0.5 µg/mL (≈ 0.423 µM) against Enterococcus faecalis [1], 0.5 µg/mL (≈ 0.423 µM) against Enterococcus faecium, 1 µg/mL (≈ 0.846 µM) against Staphylococcus aureus [2] and above 32 µg/mL with Streptococcus pyogenes. The outcome in the test with Streptococcus pneumoniae was Active. In addition, in the test with Escherichia coli, the pIC50 is below 4.80.

In the case of `CNC(=O)C[C@@H]1NC(=O)c2csc(n2)-c2ccc(-c3nc(NC(=O)O[C@H]4C[C@@H](C(=O)O)C4)cs3)nc2-c2csc(n2)-c2csc(n2)[C@H]([C@@H](O)c2ccccc2)NC(=O)CNC(=O)c2nc(sc2COC)[C@H](C(C)C)NC(=O)c2nc1sc2C`, the minimum inhibitory concentration (MIC) against Enterococcus faecalis [1] worked out at 0.06 µg/mL (≈ 0.0484 µM); against Enterococcus faecium, 0.03 µg/mL (≈ 0.0242 µM); against Staphylococcus aureus [2], 0.06 µg/mL (≈ 0.0484 µM); against Streptococcus pyogenes, 1 µg/mL (≈ 0.807 µM). Moreover, the 50% effective dose (ED50) with Staphylococcus aureus [4] was found to be 2.9 mg/kg; in the test on Enterococcus faecalis [5], 1 mg/kg. For the same compound, the result in the test on Streptococcus pneumoniae was Active.

`CNC(=O)C[C@@H]1NC(=O)c2csc(n2)-c2ccc(-c3nc(NC(=O)c4ccc(C(=O)O)cn4)cs3)nc2-c2csc(n2)-c2csc(n2)[C@H]([C@@H](O)c2ccccc2)NC(=O)CNC(=O)c2nc(sc2COC)[C@H](C(C)C)NC(=O)c2nc1sc2C`: the MIC is 0.125 µg/mL (≈ 0.1 µM) with Enterococcus faecalis [1], below 0.06 µg/mL against Enterococcus faecium, 0.25 µg/mL (≈ 0.201 µM) in the test with Staphylococcus aureus [2] and 4 µg/mL (≈ 3.21 µM) against Streptococcus pyogenes. For the same compound, the figures for the ED50 with Staphylococcus aureus [4] and in the test with Enterococcus faecalis [5] were 4.4 mg/kg and 0.8 mg/kg, respectively. The result in the test with Streptococcus pneumoniae was Active.
